PKD1 inh: inhibitors of human PKD1 kinase, biochemical, fluorescence polarization; PKD1 kinase fluorescence polarization assay; inhibition, % (concentration not given with the values); 0.056% of 200,000 active; AID 797, 2007; in the data active = inhibition above about 50%
m-calpain inh: inhibitors of pig calpain II, primary screen, biochemical, fluorogenic peptide substrate, 1536-well; inhibition, % at 16 µM; AID 1236, 2008; 0.37% of 220,000 active; purified calpain II, 30 min;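 active = inhibition above about 50%, limit read from the data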
Arbovirus anti: antivirals against arbovirus infection, primary screen, cell-based, full library, 10K replicate subset; inhibition, % at 10 µM; arbovirus infection cell-based antiviral screen; AID 1251, 2008; 0.37% of 200,000 active; in the data active = inhibition above about 30%
KCC2 mod: KCC2 cotransporter modulators, thallium flux, primary screen, cell-based, HEK293 KCC2, FluoZin-2 fluorescence, MLSMR. Solute carrier family 12 member 5 (Homo sapiens), Q9H2X9. 2.2% of 190,000 active. AID 1456, 2008. KCC2 cells, thallium flux FluoZin-2 fluorescence. B-score of Tl+ flux slope (higher = more flux/activation; lower = inhibition) at 10 µM;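 active = thallium flux slope and its plate-corrected score both differing from the plate sample mean at a set confidence after two filtering rounds, in either direction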;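 also: slope of fluorescence scaled to starting intensity during 10 to 20 s after thallium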
Mdm2 ligase inh: MDM2-luciferase reporter signal enhancers, primary screen, MDM2 E3 ligase inhibitor project, cell-based, luminescence, 1536-well. E3 ubiquitin-protein ligase Mdm2 (Homo sapiens), Q00987. cell-based MDM2 ubiquitination luciferase reporter, 2 h; 0 = plate control, 100 = twice control, blank-subtracted. signal enhancement, % at 5 µM. 0.11% of 210,000 active. AID 1230, 2008;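 active = signal enhancement of 30% or more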;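 also: luminescence tracks abundance of the self-degrading MDM2-luciferase fusion protein; higher signal means inhibition of MDM2 E3 ligase activity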
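system = mammalian cells stably expressing self-ubiquitinating, self-degrading MDM2 E3–luciferase fusion | quantity = 2000 cells per well seeded | incubation = 4 h cell settling then 2 h compound exposure, 37 °C | signal = SteadyLite luminescence, 15 min reagent step | benchmarks = plate control and blank wells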
ROMK primary: ROMK potassium channel modulators, primary screen, cell-based, thallium flux, MLSMR library; AID 1918, 2009; Tet-inducible ROMK, thallium flux fluorescence; actives lie on both sides; B-score at 10 µM; ATP-sensitive inward rectifier potassium channel 1 (Homo sapiens), P48048; 2% of 130,000 active;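 active = signal ratio slope over the read window, or its plate-corrected B-score, at least 3 SD from the plate mean, either direction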;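 also: B-score of the F/F0 ratio slope over 7 to 12 s after thallium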
ROMK hit retest: ROMK channel modulator hit retest, confirmation, cell-based, thallium flux, duplicate, resupplied hits; shares compounds with ROMK primary; fluorescence ratio; stronger effect = lower value; normalized thallium flux (F/F0 slope) at 10 µM; 54% of 3,000 active; AID 1917, 2009;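 active = Flux at 10 µM at least 3 SD below or above vehicle control mean in one or both replicates; inconclusive = no clear call, values can overlap the other calls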
Hits are given with their value; n = inactive; u = inconclusive; x = not tested or not shown. Rows were chosen to be rich in hits. Some 3.7% of all compounds tested hit in one or more screens of this group.

SMILES	PKD1 inh	m-calpain inh	Arbovirus anti	KCC2 mod	Mdm2 ligase inh	ROMK primary	ROMK hit retest
Oc1ccc(C(=S)N2CCCCCC2)cc1	n	n	n	n	n	x	x
COc1ccc(CNCCC(c2ccc(F)cc2)c2ccc(OC)cc2)cc1 (stereo unspecified)	n	n	n	n	n	-4.2	0.053
O=[N+]([O-])/C(C(Cl)=C(Cl)Cl)=C1\Nc2ccccc2O1	x	n	x	n	n	n	x
CCOc1ccc(N2CC(C(=O)Nc3ccccc3OC)CC2=O)cc1 (stereo unspecified)	n	n	n	n	n	x	x
COc1ccc(-c2cc(C(F)(F)F)nc(SCC(=O)NCc3cccs3)n2)cc1OC	n	n	n	n	n	n	x
COc1cc(CNC(C)(C)CO)cc(Br)c1OCc1ccc(Cl)cc1	n	n	n	n	n	-5.1	0.056
Fc1ccc(-c2noc(-c3ccc4c(c3)CCO4)n2)cc1	x	n	x	n	n	x	x
O=C(CSc1c2c(nc3cc(Cl)ccc13)CCCC2)NCCCN1CCOCC1	n	n	n	n	n	-1.78	n
O=C(/C=C/c1ccc(Br)cc1)c1ccco1	n	n	n	n	n	-5.4	u
COc1ccc(-n2cc(CNCCc3cnc[nH]3)c(-c3cccc(F)c3)n2)cc1	n	n	n	x	n	-1.9	0.061
N#C/C(=C(/O)c1cc2ccccc2o1)c1nc2ccccc2s1	x	n	x	n	n	x	0.058
O=C(CCNS(=O)(=O)c1ccc(Br)s1)NCc1ccccc1	n	n	n	n	n	n	x
CC1(C)Oc2ccc(C(=O)NC3CCCC3)cc2N(CC(=O)NC2CCCCC2)C1=O	n	n	n	x	n	n	x
COc1ccc(CCN(CC(=O)NC2CCCC2)C(=O)Cn2nnc(-c3ccc(C)o3)n2)cc1OC	n	n	n	n	n	n	x
CCC(C)(C)c1ccc(OCCCC[n+]2cccc(C)c2C)c(C(C)(C)CC)c1	x	n	x	x	n	x	0.0369
Cc1nnc(NC(=O)CSc2ncnc3c2cnn3-c2ccccc2C)s1	n	n	n	n	n	x	x
CCC1CCCCN1C(=O)c1sc2nc(C)nc(N(CC)CC)c2c1C (stereo unspecified)	n	n	n	n	n	-3.69	0.0585
COCCN(C(=O)CNC(=O)c1ccco1)C(C(=O)NC1CCCC1)c1cccs1 (stereo unspecified)	n	n	n	n	x	n	x
O=C(O)CCCNC(=O)c1ccc(NC(=O)Cc2ccc(Cl)cc2)cc1	n	n	n	n	n	n	x
O=C(COc1nncc2ccccc12)NCC(F)(F)F	n	n	n	n	n	n	x
CCc1c(C)c(C#N)c2nc3ccccc3n2c1NCCN(C)C	n	n	n	n	n	n	x
Cc1nc2c(C(=O)NCc3ccco3)cnn2c(C)c1Cc1ccc(F)cc1Cl	n	n	n	n	n	x	n
O=C(NCCSCc1ccc(Cl)cc1)c1cccs1	x	n	x	n	n	x	x
O=c1c(F)cn(C2CCCO2)c(=O)n1Cc1ccc(Cl)cc1 (stereo unspecified)	n	n	n	n	x	n	x
Cc1ccc(-n2c3nc(=O)[nH]c(=O)c-3cc3cc([N+](=O)[O-])ccc32)cc1	n	n	n	n	x	-6.58	0.0383
SMILES	PKD1 inh	m-calpain inh	Arbovirus anti	KCC2 mod	Mdm2 ligase inh	ROMK primary	ROMK hit retest
O=C(CCn1c(=O)oc2ccccc21)N1CCN(C(c2ccccc2)c2ccccc2)CC1	n	n	n	x	n	-2.84	0.0589
COc1ccc(/C=N/NC(=O)c2cc(C(C)(C)C)[nH]n2)cc1COc1ccc(F)cc1F	n	n	n	n	n	-11	n
O=C1NC(=O)/C(=C/c2ccccc2Oc2ccc(Cl)cc2)S1	n	n	n	x	n	x	x
COc1ccccc1CNCC(=O)Nc1cc(S(=O)(=O)N2CCCCCC2)ccc1Cl	x	n	x	n	n	x	0.066
CC(C)Cn1cnc2c(c(-c3ccccc3)c(-c3ccccc3)n2Cc2ccco2)c1=N	n	n	n	x	n	-4.34	0.044
Oc1ccccc1C1CC(c2cccs2)=NC(c2ccc(Cl)cc2)N1 (stereo unspecified)	n	n	n	n	n	n	x
O=C(Nc1ccccc1-c1ccccc1)NC1CC2CCCC(C1)N2CCc1ccccc1 (stereo unspecified)	n	n	n	n	n	-3.1	0.058
CCS(=O)(=O)C(C)(CCl)C(=O)Nc1ccc(C(=O)OC)cc1 (stereo unspecified)	x	n	x	n	n	x	x
Cc1ccc(S(=O)(=O)N(C)c2ccc(C(=O)N3CCN(Cc4ccc5c(c4)OCO5)CC3)cc2)cc1	n	n	n	x	n	-5	0.063
Cc1ccc(-c2nc3c(c(=O)[nH]c(=O)n3CC(C)C)n2CC(C)C)cc1[N+](=O)[O-]	n	n	n	n	n	-3.6	0.056
CN(C(=O)c1cccs1)c1ccc(OCC(=O)Nc2ccc(C(=O)O)cc2)cc1	x	n	x	n	n	x	x
Cn1ncc(N=Cc2c(O)ccc3ccccc23)c1C(=O)Nc1cccc(Cl)c1	n	n	n	n	n	n	x
O=C(CN1CCN(Cc2ccccc2)CC1)Nc1ccccc1-c1ccccc1	n	n	n	n	n	-3.7	u

Screening results deposited in PubChem BioAssay by several laboratories.
